GRK2 inh: human GRK2 inhibition via aptamer displacement | P25098 | bead flow cytometry, FAM-aptamer displacement from GRK2 | inhibition of aptamer binding, % at 10 µM | hit rate 0.59% among 330,000;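 active = inhibition of aptamer binding above 40%, roughly 3 SD of noise, on plates passing a quality check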;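 note: median bead fluorescence of bound FAM aptamer so fluorescent compounds give negative values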
SUMO1-SIM PPI: SUMO1-SIM interaction modulation. SUMO1 binding to a labelled peptide, TR-FRET, 1 h. inhibition, % at 20 µM. hit rate 0.33% among 360,000. P63165; in the data active = inhibition above about 37%
LMPTP block: LMPTP (human) inhibition | hit rate 0.22% among 360,000 | inhibition, % at 20 µM | AID 651560 | P24666 | recombinant LMPTP-A, OMFP fluorogenic substrate, fluorescence intensity;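 active = compounds that cut the enzyme signal by at least half of the control window in the single-dose screen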;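 note: plate controls were DMSO wells with enzyme plus substrate for no effect and substrate without enzyme for full effect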
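Test system: LMPTP-A, protein tyrosine phosphatase of low molecular weight; Input: 0.625 nM enzyme; Incubation: 50 min dark incubation at room temperature; Signal: endpoint fluorescence intensity from OMFP dephosphorylation; Read-out basis: % inhibition versus control wells.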
DNMT1 inh: DNMT1 (human) enzyme inhibition | inhibition (reported as % activation of signal), % at 10 µM | hit rate 0.83% among 360,000 | DNMT1 molecular beacon, Hinp1I cleavage, fluorescence; in the data active = inhibition above about 50%
Scp-1 inhibitor: inhibitors of human Scp-1 phosphatase; inhibition, % at 20 µM; Q9GZU7; hit rate 0.88% among 340,000; Recombinant Scp1, phosphopeptide, malachite green phosphate absorbance;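 active = inhibition above about 50% at 20 µM, limit read from the data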;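 note: plate controls were DMSO wells with enzyme for no effect and wells lacking enzyme for full effect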
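Times: enzyme reaction 45 min at room temperature, colour 5 min, stabilisation 30 min. Material: SCP-1 catalytic fragment, aa 76-261. Medium: Acidic Tris acetate buffer with magnesium and detergent. Signal: colorimetric free-phosphate detection, absorbance 630 nm. Read-out basis: % inhibition of SCP-1 phosphate liberation. Reagent: Phosphorylated 17-residue peptide substrate.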
STEP inh: blocks human striatal-enriched tyrosine phosphatase; hit rate 0.25% among 360,000; inhibition, % at 20 µM; AID 588621; recombinant STEP, OMFP fluorogenic substrate, fluorescence;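 active = inhibition at 20 µM, scaled per plate between control wells, above about 37%, limit read from the data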;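 note: 0% = DMSO with enzyme and substrate and 100% = substrate only without enzyme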
Target sequence (P54829 whole entry, looked up): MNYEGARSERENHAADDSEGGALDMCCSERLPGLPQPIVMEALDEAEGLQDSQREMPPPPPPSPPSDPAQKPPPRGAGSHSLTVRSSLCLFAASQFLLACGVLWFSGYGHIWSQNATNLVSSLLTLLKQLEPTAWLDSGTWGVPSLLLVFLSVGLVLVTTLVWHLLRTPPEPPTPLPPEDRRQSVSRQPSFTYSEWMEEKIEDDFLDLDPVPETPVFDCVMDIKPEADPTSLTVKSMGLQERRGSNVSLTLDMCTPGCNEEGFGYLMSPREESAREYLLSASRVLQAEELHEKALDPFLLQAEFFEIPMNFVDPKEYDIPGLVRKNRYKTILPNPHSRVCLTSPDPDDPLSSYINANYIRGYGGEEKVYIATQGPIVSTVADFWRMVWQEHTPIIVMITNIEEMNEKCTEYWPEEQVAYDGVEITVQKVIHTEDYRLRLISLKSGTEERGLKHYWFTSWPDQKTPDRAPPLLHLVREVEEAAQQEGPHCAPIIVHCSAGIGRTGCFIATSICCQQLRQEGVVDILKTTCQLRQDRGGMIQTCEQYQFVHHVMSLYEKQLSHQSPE
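Assay system: isolated STEP enzyme. Buffer or medium: pH 6.0 Bis-Tris with DTT and Tween 20. Also added: fluorogenic phosphatase substrate OMFP at 25 µM final. Dosing: 20 µM, 1% DMSO. Timing: 20 min reaction, room temperature, in the dark. Measured by: fluorescence intensity, excitation 480 nm, emission 540 nm. Evaluation: normalized % inhibition.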
Active calls of the source: *; / = not tested or not shown. An excerpt weighted towards active compounds, which were near 2.1% of everything screened.

SMILES	GRK2 inh	SUMO1-SIM PPI	LMPTP block	DNMT1 inh	Scp-1 inhibitor	STEP inh
O=C(N/N=C\c1cc([N+](=O)[O-])ccc1N1CCCC1)c1ccccn1	0	-24	1	1	-1	4
CCC(C)[C@H]1CNC(=O)C(=O)N1CC1CCCCC1 (stereo not given in full)	/	47*	6	/	/	/
CCCOc1ccc(C(=O)NC(=S)N2CCN(c3ncc4c(=O)c(C(=O)O)cn(CC)c4n3)CC2)cc1	/	12	70*	6	/	7
N#Cc1ccc(NC(=O)CSc2cn[nH]n2)cc1	0	-2	-2	1	-1	1
Cc1cc(N=NC(=O)c2ccccc2)ccc1O	2	3	-1	58*	-3	-4
O=c1ccc2[n+]([O-])c3ccc(O)cc3oc-2c1	/	2	3	58*	31	11
COc1cccc(-c2[nH]nc3c2C(c2ccsc2)C(C#N)=C(N)O3)c1 (stereo not given)	4	-5	-1	-16	-11	0
CCOC(=O)c1c(C)oc2c1c(C=NCCO)c(O)c1ccccc12	/	46*	5	10	-1	-2
Cc1ccc(C(=O)N2CCN(C)CC2)cc1[N+](=O)[O-]	0	1	-2	2	-5	2
CCCCNc1ccc2c3c(cccc13)C(=O)N(CCCC)C2=O	/	-74	-4	61*	-18	-305
COc1ccc(-c2nnc(SCC(=O)Nc3c(Cl)cc(Cl)cc3C(=O)O)o2)cc1	0	-3	-2	10	-10	0
CC[C@]12c3[nH]c4ccc(OC)cc4c3CCN1C(=O)C(CC(=O)NCC13CC4CC(CC(C4)C1)C3)C[C@@H]2C(=O)N1CCN(C(=O)c2ccco2)CC1 (stereo not given in full)	43*	2	0	-7	21	0
O=C(O)c1ccccc1N=Nc1c(O)[nH]c2ccc([N+](=O)[O-])cc12	4	111*	21	17	81*	46*
COc1cccc(C=C(C(C)=O)C(=O)c2ccccc2)c1	/	1	0	/	/	/
COc1ccc(C(=O)CC(=O)c2ccc(OC)cc2)cc1	1	1	3	-6	-19	4
C/C(N)=C(/C#N)C(=O)CSc1nc(-c2ccccc2)c(-c2ccccc2)o1	5	8	6	-10	-9	0
O=C(NCCc1nccs1)C1CCC(=O)N(CCc2ccc(Cl)cc2)C1 (stereo not given)	2	3	-1	2	-8	-1
NS(=O)(=O)c1ccc(N/N=C/c2ccc(O)c(O)c2O)c([N+](=O)[O-])c1	/	14	65*	-5	48	5
CCn1c(CSc2nnc(C)n2-c2ccccc2)nc2cc(S(=O)(=O)N(C)C)ccc21	0	-1	-2	-2	-12	3
CSc1ccc(C(=O)Nc2cc(S(=O)(=O)N3CCOCC3)ccc2N2CCOCC2)cc1[N+](=O)[O-]	/	-23	1	-8	-14	-1
Cc1ccc(/C=C2/Sc3ccc(C(=O)NCc4ccccn4)cc3NC2=O)cc1	0	50*	19	24	6	12
CCN(CC)C(=O)c1ncn(C)c1C(=O)N(CC)CC	2	0	-1	19	92*	0
CN(C)c1cc[n+](CC(=O)c2ccc(-c3ccccc3)cc2)cc1	0	-1	0	4	4	0
O=C(c1ccccc1)C(O)C(c1ccccc1)N1CCOCC1 (stereo not given)	0	2	2	0	-4	1
CC(=O)OCC(=O)C1(O)CCC2C3CCC4=CC(=O)CCC4(C)C3(Cl)C(O)CC21C (stereo not given)	/	2	0	0	-15	1
SMILES	GRK2 inh	SUMO1-SIM PPI	LMPTP block	DNMT1 inh	Scp-1 inhibitor	STEP inh
O=C1CCN2C=Nc3cccc4ccc1c2c34	0	2	-5	76*	-10	-68
OCCNC1=NCCN1	1	6	-7	3	18	7
CC(C)[C@H]1CN=C2N(C[C@H](C)NC(=O)CCC3CCCCC3)[C@H](Cc3ccc(O)cc3)CN21	0	53*	13	-1	10	23
CC(=O)NC(=S)Nc1ccc(NC(=O)c2cccnc2Cl)cc1	4	1	-1	1	-9	-1
CN(C)c1ccc(/C=N/NC(=O)c2nnn(-c3nonc3N)c2COc2ccc(F)cc2)cc1	0	7	51*	32	7	6
CCN(CC)S(=O)(=O)c1ccc(C(=O)NNC(=O)C2CCN(S(=O)(=O)c3ccc(Cl)cc3)CC2)cc1	9	-1	0	-4	-5	3
COc1ccc(CNC2CC(C)N(C)CC2C)cc1OC (stereo not given)	0	20	53*	1	-2	-3
COc1cc2cc(CCOC(=O)CCCC(=O)O)oc(=O)c2cc1OC	2	5	0	0	0	1
O=C(N/N=C/c1cc(Cl)cc([N+](=O)[O-])c1O)c1ccc2c(c1)OCO2	0	-21	60*	3	99*	99*
NC(=S)n1[nH]c(-c2ccc([N+](=O)[O-])cc2)c(N=Nc2cccc([N+](=O)[O-])c2)c1=O	/	88*	58*	-2	74*	22
CC(C)c1cc(NCCOCCO)n2c(nc3ccccc32)c1C#N	3	5	-2	2	-4	-1
CNc1nc2c(-c3ccc(Cl)cc3)nnn2c2ccccc12	0	-31	76*	21	-7	4
COc1ccc(N(C(=O)c2snc(C(N)=O)c2N)C(CC(C)C)C(=O)NCC2CCCO2)cc1 (stereo not given)	1	-10	-1	-3	-6	-2
Nc1ccc2nc(CCCCCCCCc3nc4ccc(N)cc4[nH]3)[nH]c2c1	0	-2	65*	-14	-3	2
O=C(COC(=O)/C=C/c1ccc(F)cc1)NCC1CCCO1 (stereo not given)	0	-5	-1	1	-7	2
